Source: ChEMBL document CHEMBL3108672, “Structure-activity relationship of adenosine 5'-diphosphoribose at the transient receptor potential melastatin 2 (TRPM2) channel: rational design of antagonists” (J Med Chem, 2013)
Activity calls are given as the source filed them. No cut-off for these calls is given here.

Key:
[1] = target: T1, Transient receptor potential cation channel subfamily M member 2 (Homo sapiens, UniProt O94759); experiment: Antagonist activity at human TRPM2 expressed in HEK293 cells assessed as inhibition of ADPR-induced maximum outward potassium current at +15 mV by whole-cell patch-clamp electrophysiology; type: cell-based
In short: (§1)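 Stable clonal HEK293 line expressing human TRPM2 (with EGFP, G418-selected). Whole-cell patch clamp at room temperature; bath had 140 mM NMDG, 1 mM Ca2+, pH 7.4; KCl/EGTA pipet solution held 200 nM free Ca2+. Channel was activated by 100 μM ADPR in the pipet, and analogue was added to the same pipet solution. Read-out: maximum outward current at +15 mV from repeated ramps every 5 s over 450 s.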

[2] = target: T1, Transient receptor potential cation channel subfamily M member 2; experiment: Antagonist activity at human TRPM2 expressed in HEK293 cells assessed as inhibition of ADPR-induced maximum outward potassium current at 100 uM at +15 mV by whole-cell patch-clamp electrophysiology; type: cell-based; in short: as §1
[3] = target: T1, Transient receptor potential cation channel subfamily M member 2; experiment: Inhibition of TRPM2 (unknown origin) expressed in HEK293 cells assessed as inhibition of ADP-ribose-induced current by patch clamp technique; type: cell-based
[4] = target: T1, Transient receptor potential cation channel subfamily M member 2; experiment: Partial antagonist activity at TRPM2 in human polymorphonuclear neutrophils assessed as reduction in fMLP-induced intracellular calcium accumulation at 100 uM preincubated for 15 mins followed by fMLP-challenge by fluorescence microscopic analysis relative to control; type: cell-based; design: scale not given: the % may be the effect or the level left
In short: (§2)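 Primary human PMN were used within 6 h of blood donation, loaded with 4 μM Fura-2/AM for 30 min at 37 °C, and plated on fibronectin/BSA-coated coverslips. Cells were preincubated 15 min at ambient temperature with 10 mM ascorbate plus 100 μM analogue. About 70 s into recording they were stimulated with 1 μM fMLP or 10 μM A5 peptide. Read-out: ratiometric Ca2+ imaging, single-cell traces synchronized to the first peak.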

[5] = target: T1, Transient receptor potential cation channel subfamily M member 2; experiment: Partial antagonist activity at TRPM2 in human polymorphonuclear neutrophils assessed as reduction in A5 peptide-induced intracellular calcium accumulation at 100 uM preincubated for 15 mins followed by A5 peptide-challenge by fluorescence microscopic analysis relative to control; type: cell-based; design: scale not given: the % may be the effect or the level left; in short: as §2
[6] = target: T1, Transient receptor potential cation channel subfamily M member 2; experiment: Partial antagonist activity at TRPM2 in human polymorphonuclear neutrophils assessed as reduction in fMLP-induced chemotaxis at 100 uM preincubated for 15 mins followed by fMLP-challenge by microscopic analysis
In short: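 Primary human PMN at 3 × 10^6/mL, in Ca2+ buffer with 10% autologous plasma, were held 15 min at room temperature with 100 μM analogue in fibronectin-coated microfluidic chemotaxis slides. A 0→50 nM fMLP gradient was applied, and bright-field images were taken every 30 s for 1 h. Cells were tracked manually; read-out was displacement along the gradient.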

[7] = target: T1, Transient receptor potential cation channel subfamily M member 2; experiment: Inhibition of TRPM2 (unknown origin)
[8] = target: T1, Transient receptor potential cation channel subfamily M member 2; experiment: Inhibition of human recombinant TRPM2
[9] = target: T1, Transient receptor potential cation channel subfamily M member 2; experiment: Antagonist activity at human TRPM2 expressed in HEK293 cells assessed as partial inhibition of ADPR-induced maximum outward potassium current at +15 mV by whole-cell patch-clamp electrophysiology; type: cell-based; in short: as §1
[10] = target: T1, Transient receptor potential cation channel subfamily M member 2; experiment: Antagonist activity at human TRPM2 expressed in HEK293 cells assessed as inhibition of ADPR-induced maximum outward potassium current at 900 uM at +15 mV by whole-cell patch-clamp electrophysiology; type: cell-based; in short: as §1
[11] = target: T1, Transient receptor potential cation channel subfamily M member 2; experiment: Inhibition of human TRPM2 expressed in HEK293 cells assessed as inhibition of H2O2-induced intracellular calcium level by patch clamp technique; type: cell-based
[12] = target: T1, Transient receptor potential cation channel subfamily M member 2; experiment: Activation of TRPM2 (unknown origin)
In short: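 Whole-cell patch clamp at room temperature on a HEK293 clone stably expressing human TRPM2 with EGFP (G418-selected). Bath solution: 140 mM NMDG, 5 mM KCl, 3.3 mM MgCl₂, 1 mM CaCl₂, HEPES pH 7.4. KCl pipet solution with free Ca²⁺ buffered to 200 nM by EGTA, plus 100 μM ADPR. Cells held at −50 mV with 140 ms ramps from −85 mV every 5 s for 450 s. Read-out was the maximum outward current at +15 mV.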

[13] = target: T1, Transient receptor potential cation channel subfamily M member 2; experiment: Inhibition of human TRPM2 expressed in HEK293 cells assessed as inhibition of ADP-ribose-induced current by patch clamp electrophysiology; type: cell-based
In short: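 Whole-cell patch clamp of a stable HEK293 clone co-expressing human TRPM2 and EGFP (G418-selected), at room temperature. Bath: 140 mM NMDG, 1 mM Ca²⁺, pH 7.4. Pipette: KCl-based with 200 nM free Ca²⁺ and 100 μM ADPR, with analogue added to it (0.1% DMSO for lipophilic ones). Voltage ramps from −85 mV every 5 s for 450 s. Maximum outward current at +15 mV is normalised to the ADPR control and fitted to a logistic curve for IC50.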

T1 sequence (O94759 whole entry): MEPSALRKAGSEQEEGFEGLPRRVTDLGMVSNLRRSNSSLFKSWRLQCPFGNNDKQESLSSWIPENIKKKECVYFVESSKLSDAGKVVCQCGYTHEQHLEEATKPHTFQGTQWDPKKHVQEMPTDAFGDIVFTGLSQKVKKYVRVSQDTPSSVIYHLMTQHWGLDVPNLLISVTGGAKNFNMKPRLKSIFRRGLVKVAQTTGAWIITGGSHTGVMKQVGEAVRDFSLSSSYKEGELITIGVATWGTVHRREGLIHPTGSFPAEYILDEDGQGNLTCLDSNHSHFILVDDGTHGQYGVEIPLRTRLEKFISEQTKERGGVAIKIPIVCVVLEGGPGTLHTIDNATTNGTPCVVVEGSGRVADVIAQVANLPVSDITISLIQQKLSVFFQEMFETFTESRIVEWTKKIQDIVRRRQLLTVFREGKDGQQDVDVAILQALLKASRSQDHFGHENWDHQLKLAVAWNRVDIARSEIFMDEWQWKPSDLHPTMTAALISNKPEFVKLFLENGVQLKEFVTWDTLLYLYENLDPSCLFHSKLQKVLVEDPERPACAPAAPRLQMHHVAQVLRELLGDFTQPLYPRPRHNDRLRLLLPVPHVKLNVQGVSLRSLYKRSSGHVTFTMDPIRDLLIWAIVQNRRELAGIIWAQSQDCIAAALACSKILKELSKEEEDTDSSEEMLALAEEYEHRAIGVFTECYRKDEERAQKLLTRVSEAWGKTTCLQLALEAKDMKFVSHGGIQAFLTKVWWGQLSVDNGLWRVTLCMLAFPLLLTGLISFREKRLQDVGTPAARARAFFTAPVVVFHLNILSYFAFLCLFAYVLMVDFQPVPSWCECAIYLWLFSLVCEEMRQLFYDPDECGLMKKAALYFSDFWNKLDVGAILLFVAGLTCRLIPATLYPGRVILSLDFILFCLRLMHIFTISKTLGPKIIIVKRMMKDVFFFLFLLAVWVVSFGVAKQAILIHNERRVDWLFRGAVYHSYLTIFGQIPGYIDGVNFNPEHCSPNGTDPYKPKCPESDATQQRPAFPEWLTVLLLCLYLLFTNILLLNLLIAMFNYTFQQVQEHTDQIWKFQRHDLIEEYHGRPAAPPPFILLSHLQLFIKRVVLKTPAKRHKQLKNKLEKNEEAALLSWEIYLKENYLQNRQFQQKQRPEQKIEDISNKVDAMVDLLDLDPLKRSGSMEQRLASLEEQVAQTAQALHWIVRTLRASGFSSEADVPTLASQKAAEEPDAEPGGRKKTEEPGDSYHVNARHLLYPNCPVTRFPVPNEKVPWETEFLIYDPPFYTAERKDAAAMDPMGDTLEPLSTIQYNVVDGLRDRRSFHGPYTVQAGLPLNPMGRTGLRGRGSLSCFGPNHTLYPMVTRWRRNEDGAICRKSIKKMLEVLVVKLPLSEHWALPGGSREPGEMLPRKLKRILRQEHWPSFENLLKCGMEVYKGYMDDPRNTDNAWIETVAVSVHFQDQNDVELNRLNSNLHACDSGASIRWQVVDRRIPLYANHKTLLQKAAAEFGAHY

Compound: COc1ncnc2c1ncn2[C@@H]1O[C@H](COP(=O)(O)OP(=O)(O)OC[C@H]2OC(O)[C@H](O)[C@@H]2O)[C@@H](O)[C@H]1O (stereo not given in full)
- IC50 ([1]; hek293): Not Active

Compound: Nc1ncnc2c1ncn2[C@@H]1O[C@H](CNc2c(NC[C@H]3O[C@@H](O)[C@H](O)[C@@H]3O)c(=O)c2=O)[C@@H](O)[C@H]1O
- inhibition [2]: inactive

Compound: Nc1nc(F)nc2c1ncn2[C@@H]1O[C@H](COP(=O)(O)OP(=O)(O)OC[C@H]2OC(O)[C@H](O)[C@@H]2O)[C@@H](O)[C@H]1O (stereo not given in full)
- IC50 ([1]; hek293): Not Active

Compound: Nc1ncnc2c1nc(Br)n2[C@@H]1O[C@H](COP(=O)(O)OP(=O)(O)OC[C@H]2OC(O)[C@H](O)[C@@H]2O)[C@@H](O)[C@H]1O (stereo not given in full)
- IC50 ([1]; read-out: IC50): 300 µM

Compound: COPPER
- IC50 [3]: 2.6 µM

Compound: Nc1ncnc2c1nc(-c1ccc(CC(N)C(=O)O)cc1)n2[C@@H]1O[C@H](COP(=O)(O)O)[C@@H](O)[C@H]1O (stereo not given in full)
- inhibition [2]: inactive

Compound: Nc1ncnc2c1nc(-c1ccccc1)n2[C@@H]1O[C@H](COP(=O)(O)OP(=O)(O)OC[C@H]2OC(O)[C@H](O)[C@@H]2O)[C@@H](O)[C@H]1O (stereo not given in full)
- Activity [4]: 31.8%
- IC50 ([1]; read-out: IC50): 11 µM
- Activity [5]: 31.4%
- Activity [6]: Active

Compound: Nc1ncnc2c1ncn2[C@@H]1O[C@H](CNc2c(NC3CCCC3)c(=O)c2=O)[C@@H](O)[C@H]1O
- inhibition [2]: inactive

Compound: Clc1ccc(COC(Cn2ccnc2)c2ccc(Cl)cc2Cl)cc1 (stereo not given) [ECONAZOLE]
- IC50 [7]: < 3 µM

Compound: O=C(O)c1cccnc1Nc1cccc(C(F)(F)F)c1 [NIFLUMIC ACID]
- IC50 [8]: 149 µM

Compound: CCCCCCNc1c(NC[C@H]2O[C@@H](n3cnc4c(N)ncnc43)[C@H](O)[C@@H]2O)c(=O)c1=O
- inhibition [2]: inactive

Compound: Nc1ncnc2c1ncn2[C@@H]1O[C@H](COP(=O)(O)OP(=O)(O)OC2CCCC2)[C@@H](O)[C@H]1O
- IC50 [9]: < 900 µM

Compound: O=c1[nH]cnc2c1ncn2[C@@H]1O[C@H](COP(=O)(O)OP(=O)(O)OC[C@H]2OC(O)[C@H](O)[C@@H]2O)[C@@H](O)[C@H]1O (stereo not given in full)
- IC50 ([1]; hek293): Not Active

Compound: O=c1[nH]cnc2c1ccn2[C@@H]1O[C@H](COP(=O)(O)OP(=O)(O)OC[C@H]2OC(O)[C@H](O)[C@@H]2O)[C@@H](O)[C@H]1O (stereo not given in full)
- IC50 ([1]; hek293): Not Active

Compound: Nc1ncnc2c1nc(-c1ccccc1)n2[C@H]1C[C@H](O)[C@@H](COP(=O)(O)OP(=O)(O)OC[C@H]2OC(O)[C@H](O)[C@@H]2O)O1 (stereo not given in full)
- IC50 ([1]; read-out: IC50): 3 µM
- inhibition [10]: Active

Compound: O=C(O)c1ccccc1Nc1cccc(C(F)(F)F)c1 [FLUFENAMIC ACID]
- IC50 [8]: 70 µM

Compound: Nc1ncnc2c1nc(N)n2[C@@H]1O[C@H](COP(=O)(O)OP(=O)(O)OC[C@H]2OC(O)[C@H](O)[C@@H]2O)[C@@H](O)[C@H]1O (stereo not given in full)
- IC50 ([1]; hek293): Not Active

Compound: Nc1ncnc2c1nc(-c1ccccc1)n2[C@@H]1O[C@H](COP(=O)(O)OP(=O)(O)OC2CCCC2)[C@@H](O)[C@H]1O
- inhibition [2]: Active
- IC50 ([1]; read-out: IC50): 15 µM

Compound: CC(=O)c1cccc(-c2nc3c(N)ncnc3n2[C@@H]2O[C@H](COP(=O)(O)OP(=O)(O)OC[C@H]3OC(O)[C@H](O)[C@@H]3O)[C@@H](O)[C@H]2O)c1 (stereo not given in full)
- IC50 ([1]; read-out: IC50): 49 µM

Compound: Nc1ncnc2c1nc(-c1ccccc1)n2[C@@H]1O[C@H](Cn2cc(COC[C@H]3OC(O)[C@H](O)[C@@H]3O)nn2)[C@@H](O)[C@H]1O (stereo not given in full)
- inhibition [2]: inactive

Compound: CCCCCc1ccc(/C=C/C(=O)Nc2ccccc2C(=O)O)cc1
- IC50 [11]: 1.7 µM

Compound: Nc1ncnc2c1ncn2[C@@H]1O[C@H](COP(=O)(O)OP(=O)(O)O)[C@@H](O)[C@H]1O
- inhibition [10]: inactive

Compound: Nc1ncnc2c1nc(-c1ccsc1)n2[C@@H]1O[C@H](COP(=O)(O)OP(=O)(O)OC[C@H]2OC(O)[C@H](O)[C@@H]2O)[C@@H](O)[C@H]1O (stereo not given in full)
- IC50 ([1]; read-out: IC50): 51 µM

Compound: Nc1ncnc2c1ncn2[C@@H]1O[C@H](COP(=O)(O)OP(=O)(O)OP(=O)(O)OC[C@H]2OC(O)[C@H](O)[C@@H]2O)[C@@H](O)[C@H]1O (stereo not given in full)
- inhibition [10]: inactive

Compound: Nc1ncnc2c1ncn2CCCCOP(=O)(O)OP(=O)(O)OC[C@H]1OC(O)[C@H](O)[C@@H]1O (stereo not given in full)
- inhibition [2]: inactive

Compound: Nc1ncnc2c1cc(Br)n2[C@@H]1O[C@H](COP(=O)(O)OP(=O)(O)OC[C@H]2OC(O)[C@H](O)[C@@H]2O)[C@@H](O)[C@H]1O (stereo not given in full)
- IC50 ([1]; hek293): Not Active

Compound: Clc1ccccc1C(c1ccccc1)(c1ccccc1)n1ccnc1 [CLOTRIMAZOLE]
- IC50 [7]: < 3 µM

Compound: Cc1cccc(Nc2ccccc2C(=O)O)c1C [MEFENAMIC ACID]
- IC50 [8]: 124 µM

Compound: Nc1ncnc2c1ncn2[C@@H]1O[C@H](COP(=O)(O)O)[C@@H](O)[C@H]1O [ADENOSINE PHOSPHATE]
- IC50 [7]: 70 µM
- inhibition [10]: inactive

Compound: Nc1ncnc2c1ncn2[C@@H]1O[C@H](COP(=O)(O)OP(=O)(O)OC[C@H]2OC(O)[C@H](O)[C@@H]2O)[C@@H](O)[C@H]1O (stereo not given in full)
- EC50 [12]: 100 µM

Compound: Cc1cccc(Nc2ccccc2C(=O)O)c1
- IC50 [13]: 76 µM

Compound: CCCCNc1c(NC[C@H]2O[C@@H](n3cnc4c(N)ncnc43)[C@H](O)[C@@H]2O)c(=O)c1=O
- inhibition [2]: inactive

Compound: Nc1ncnc2c1nc(Cl)n2[C@@H]1O[C@H](COP(=O)(O)O)[C@@H](O)[C@H]1O
- IC50 ([1]; hek293): Not Active
- inhibition [10]: inactive
